An excerpt weighted towards active compounds, which were near 5.9% of everything screened.
KDM4C inh = inhibitors of GASC-1 (KDM4C) histone demethylase, primary screen, biochemical, single concentration HTS. Lysine-specific demethylase 4C (Homo sapiens), Q9H3R0. GST-KDM4C 2-372, H3K9me3 peptide, LANCE TR-FRET. inhibition, % at 12.5 µM. 96,000 compounds, 0.15% hits. AID 720574, 2013;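 active = mean replicate inhibition above about 25%, with at least 55% of replicates also reaching it, limit read from the data, passing the limit was not always enough; inconclusive = only one of those two conditions met; inactive = neither condition met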
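Test system: N-terminal GST-fused human GASC-1 (KDM4C) fragment, residues 2-372; quantity: GASC-1 enzyme at 10 nM final in reaction; dosing: single dose; schedule: 30 min demethylation and 1 h detection at room temperature; signal: LANCE TR-FRET, excitation 340 nm, emissions 618 and 671 nm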
Pf Dd2 inh = P. falciparum Dd2 growth inhibitors, primary screen, SYBR Green fluorescence, single dose replicates | 72 h; stronger effect = lower value | activity change, % at 10 µM | 94,000 compounds, 2.3% hits | AID 1159554, 2015; in the data active = activity change below about -80%; inconclusive = no clear call, values can overlap the other calls
IDH1 R132H inh = inhibitors of IDH1 R132H reductase, primary screen, biochemical, plate reader, single point | Isocitrate dehydrogenase [NADP] cytoplasmic (Homo sapiens), O75874 | diaphorase/resazurin fluorescence, 60 min | inhibition, % at 10 µM | 70,000 compounds, 0.18% hits; in the data active = inhibition above about 34%; inconclusive = no clear call, values can overlap the other calls; inactive = below about 11%;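 also: 0% = DMSO and 100% = no enzyme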
Target sequence (O75874 whole entry R132H): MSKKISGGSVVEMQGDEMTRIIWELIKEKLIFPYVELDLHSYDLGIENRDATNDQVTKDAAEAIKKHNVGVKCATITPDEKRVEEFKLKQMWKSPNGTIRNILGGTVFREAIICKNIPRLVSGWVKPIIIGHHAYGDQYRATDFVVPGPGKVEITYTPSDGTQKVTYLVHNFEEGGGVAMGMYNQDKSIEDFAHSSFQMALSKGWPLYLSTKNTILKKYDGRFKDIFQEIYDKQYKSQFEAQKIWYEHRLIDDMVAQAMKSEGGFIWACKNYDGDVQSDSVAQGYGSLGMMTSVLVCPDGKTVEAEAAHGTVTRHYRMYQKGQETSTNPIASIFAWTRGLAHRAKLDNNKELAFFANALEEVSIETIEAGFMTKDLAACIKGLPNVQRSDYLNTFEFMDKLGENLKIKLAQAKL
T cruzi growth-1 = T. cruzi intracellular proliferation inhibitors, primary screen, cell-based, beta-gal Tulahuen parasites, NIH3T3 host, luminescence. 77,000 compounds, 5.9% hits. T. cruzi beta-gal in NIH3T3, GalScreen luminescence, 90 h. inhibition, % at 8.34 µM. AID 624255, 2012;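 active = mean inhibition above about 93%, with at least 55% of replicates each passing it, limit read from the data, passing the limit was not always enough; inconclusive = only one of those two conditions holds; inactive = neither condition holds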
T cruzi growth-2 = T. cruzi intracellular proliferation inhibitors, confirmation, cell-based, NIH3T3 host, beta-gal parasite, luminescence, cherry-pick; AID 651739, 2012; T. cruzi beta-gal in NIH3T3, GalScreen luminescence, 90 h; shares compounds with T cruzi growth-1; inhibition, % at 8.35 µM; 5,600 compounds, 72% hits;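 active = mean replicate inhibition above about 95% and at least 55% of replicates individually reaching it, limit read from the data; inconclusive = only one of the two criteria is met; inactive = neither criterion is met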
T cruzi growth-3 = inhibitors of intracellular T. cruzi replication, confirmation, NIH3T3 host cells, beta-gal parasites, cherry-pick, set 2 | shares compounds with T cruzi growth-1 | T. cruzi beta-gal in NIH3T3, GalScreen luminescence, 90 h | inhibition, % at 2.09 µM | 5,600 compounds, 21% hits | AID 651740, 2012;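 active = mean inhibition above about 95%, with at least 55% of replicates also reaching it, limit read from the data; inconclusive = meets just one of the two conditions; inactive = meets neither condition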;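 also: plate controls were neutral control median for no effect and positive control median for full effect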
3T3 cytotox = cytotoxicity in mouse NIH/3T3 fibroblasts, confirmation, cytotoxicity control for T. cruzi proliferation inhibitor project, cell-based, cherry-pick, single point; shares compounds with T cruzi growth-1; NIH/3T3 viability, CellTiter-Glo ATP luminescence, 90 h; cytotoxicity (signal decrease), % at 8.35 µM; 5,600 compounds, 14% hits; AID 651742, 2012;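 active = mean signal decrease across replicates above about 35% based on untreated-well scatter, with enough replicates individually passing, limit read from the data; inconclusive = no rule stated though some were filed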;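 also: 0% = median of neutral control wells and 100% = median of positive control wells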
NIH3T3 tox 2 = NIH/3T3 fibroblast cytotoxicity, confirmation, cytotoxicity control, cell-based, cherry-pick, single point, set 2; shares compounds with T cruzi growth-1; inhibition, % at 24.9 µM; 5,600 compounds, 56% hits; NIH/3T3 viability, CellTiter-Glo ATP luminescence, 90 h; AID 651744, 2012;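 active = mean loss of cell viability signal at or above a set limit, and enough replicates individually reaching it; inconclusive = meets only the mean limit or only the replicate share; inactive = meets neither condition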;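 also: 0% = median of neutral control wells and 100% = median of positive control wells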
* marks the source's active call; other numbers are inactive results.

Cc1cc(I)ccc1NC(=O)Cn1ccc([N+](=O)[O-])n1 was read as IDH1 R132H inh 1.
Screening O=C(NCC(O)c1ccccc1)c1ccc(S(=O)(=O)N2CCOCC2)cc1 (stereo not given) returned IDH1 R132H inh 3.
`COc1ccc(C#Cc2ccc3c(c2)[C@H]2[C@H](CCN2C(=O)CC2CC2)[C@H](CO)N3)cc1` gave KDM4C inh 0, Pf Dd2 inh -22, T cruzi growth-1 inconclusive, T cruzi growth-2 98*, T cruzi growth-3 52, 3T3 cytotox 6 and NIH3T3 tox 2 21.
O=S(=O)(c1ccccc1F)N1CCCCN2[C@H](CO)[C@H](c3ccc(-c4ccncc4)cc3)[C@H]2C1 was read as KDM4C inh -1, Pf Dd2 inh -16, T cruzi growth-1 102*, T cruzi growth-2 105*, T cruzi growth-3 35, 3T3 cytotox 9 and NIH3T3 tox 2 0.
For COc1ccccc1S(=O)(=O)N(C)C[C@@H]1Oc2cc(/C=C/c3ccccc3)ccc2S(=O)(=O)N([C@H](C)CO)C[C@H]1C the results were KDM4C inh 2, Pf Dd2 inh inconclusive, IDH1 R132H inh 0, T cruzi growth-1 124*, T cruzi growth-2 105*, T cruzi growth-3 103*, 3T3 cytotox 63* and NIH3T3 tox 2 71*.
`COc1ccc(NC(=O)Nc2ccc3c(c2)C(=O)N([C@H](C)CO)C[C@H](C)[C@H](CN(C)Cc2ccc4c(c2)OCO4)OCCCC[C@H](C)O3)cc1` gave KDM4C inh 0, Pf Dd2 inh -68, IDH1 R132H inh 7, T cruzi growth-1 inconclusive, T cruzi growth-2 98*, T cruzi growth-3 99*, 3T3 cytotox 9 and NIH3T3 tox 2 103*.
Screening Oc1ccc(Br)cc1CNc1nc2ccccc2[nH]1 returned IDH1 R132H inh -1.
Screening OC[C@H]1[C@H](c2ccc(C#Cc3ccccc3F)cc2)[C@H]2CN(Cc3cncnc3)CCCCN21 returned KDM4C inh -1, Pf Dd2 inh -14, T cruzi growth-1 101*, T cruzi growth-2 108*, T cruzi growth-3 70, 3T3 cytotox 40* and NIH3T3 tox 2 103*.
For CCN(CC(=O)Nc1cc(Cl)ccc1OC)S(=O)(=O)c1ccc(C)cc1 the results were IDH1 R132H inh 1.
For Cc1ccc(S(=O)(=O)N(C)C[C@@H]2Oc3ncc(C#CCN(C)C)cc3C(=O)N([C@H](C)CO)C[C@@H]2C)cc1 the results were KDM4C inh 1, Pf Dd2 inh 5, IDH1 R132H inh 0 and T cruzi growth-1 14.
For CC(C)CC#Cc1ccc2c(c1)O[C@@H](CN(C)Cc1cccnc1)[C@H](C)CN([C@H](C)CO)S2(=O)=O the results were KDM4C inh -1, IDH1 R132H inh 19 and T cruzi growth-1 87.
CO[C@@H]1CN(C)C(=O)c2ccc(NC(=O)C3CCC3)cc2OC[C@H](C)N(CC2CCCCC2)C[C@@H]1C was read as KDM4C inh 2, Pf Dd2 inh -69, IDH1 R132H inh 0 and T cruzi growth-1 3.
CC(C)CC#Cc1ccc2c(c1)O[C@@H](CN(C)C(=O)NC(C)C)[C@@H](C)CN([C@H](C)CO)S2(=O)=O was read as KDM4C inh 0, Pf Dd2 inh -25, IDH1 R132H inh -4 and T cruzi growth-1 51.
`COc1ccc(NC(=O)Nc2ccc3c(c2)C(=O)N([C@H](C)CO)C[C@H](C)[C@@H](CN(C)C(=O)Nc2ccc(C(F)(F)F)cc2)OCCCC[C@H](C)O3)cc1` gave KDM4C inh 1, Pf Dd2 inh -90*, IDH1 R132H inh 0, T cruzi growth-1 inconclusive, T cruzi growth-2 112*, T cruzi growth-3 107*, 3T3 cytotox 10 and NIH3T3 tox 2 1.
Screening C[C@@H]1CN([C@@H](C)CO)S(=O)(=O)c2ccc(-c3ccccc3)cc2O[C@H]1CN(C)S(=O)(=O)c1ccccc1F returned KDM4C inh -1, Pf Dd2 inh -84*, IDH1 R132H inh 0, T cruzi growth-1 124*, T cruzi growth-2 99*, T cruzi growth-3 105*, 3T3 cytotox 56* and NIH3T3 tox 2 66*.
Screening COC(=O)c1c(NC(=S)Nc2ccc(S(=O)(=O)N3CCOCC3)cc2)sc2c1CCC(C)C2 (stereo not given) returned IDH1 R132H inh 0.
`COc1ccc(NC(=O)N(C)C[C@@H]2OCCCC[C@H](C)Oc3ccc(NC(=O)c4ccccc4)cc3C(=O)N([C@H](C)CO)C[C@@H]2C)cc1` gave KDM4C inh 3, Pf Dd2 inh inconclusive, IDH1 R132H inh 1 and T cruzi growth-1 42.
O=C(c1ccc(F)cc1)N1CCCCN2[C@H](CO)[C@@H](c3ccc(C#CC4(O)CCCC4)cc3)[C@H]2C1 was read as KDM4C inh -1, Pf Dd2 inh 0, T cruzi growth-1 100*, T cruzi growth-2 35, T cruzi growth-3 16, 3T3 cytotox 3 and NIH3T3 tox 2 -6.
`COCC(=O)N1CC[C@@H]2[C@H]1c1cc(-c3ccc(C#N)cc3)ccc1N[C@@H]2CO` gave KDM4C inh 1, Pf Dd2 inh -63, T cruzi growth-1 114*, T cruzi growth-2 100*, T cruzi growth-3 41, 3T3 cytotox 5 and NIH3T3 tox 2 11.
Screening O=C(c1cccc(F)c1)N1CCCCN2[C@H](CO)[C@H](c3ccc(-c4cncnc4)cc3)[C@H]2C1 returned KDM4C inh 1, Pf Dd2 inh 14, T cruzi growth-1 inconclusive, T cruzi growth-2 71, T cruzi growth-3 47, 3T3 cytotox 17 and NIH3T3 tox 2 15.
For CO[C@H]1CC(O[C@@H]2/C(C)=C/C[C@@H]3C[C@@H](C[C@]4(CC[C@H](C)[C@@H](C5CCCCC5)O4)O3)OC(=O)[C@@H]3C=C(C)/C(=N/O)[C@H]4OC/C(=C\C=C\[C@@H]2C)[C@]43O)O[C@@H](C)C1O (stereo not given in full) the results were IDH1 R132H inh 0.

Screens (PubChem BioAssay)
